Reference: ChEMBL document CHEMBL4513216, “Probing the Open Global Health Chemical Diversity Library for Multistage-Active Starting Points for Next-Generation Antimalarials” (ACS Infect Dis, 2020)

Assay: Toxicity liver stage against HepG2, at 10uM
Format: cell-based
Set-up: test concentration 10 uM, cell line HepG2-A16-CD81EGFP
Conditions: human, HepG2-A16-CD81EGFP cells; read-out: INHIBITION
How it was run: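 Uninfected HepG2-A16-CD81EGFP cells, 3 × 10^3 per well, 1536-well, plated on prespotted compound at 10 μM final, parasite-free screening media added to match infected plates; puromycin 10 μM positive, DMSO 0.5% negative; run in parallel with 48 h PbLuc assay at 37 °C, 5% CO2; viability by CellTiter-Glo luminescence, normalized to controls.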

SMILES	cytotoxicity at 10 µM [%]
Fc1ccccc1Sc1ccccc1CNC1=NCCN1	12.5
CC1CCN(C[C@H]2CN3CC[C@H]2C[C@@H]3CNC(=O)Nc2ccsc2)CC1	2.95
COC(=O)c1ccc(C2SC(C)=Nc3c2c(=O)[nH]n3C2CCCC2)cc1 (configuration not stated)	6.84
CC(C)C1SCC(=O)Nc2c1cnn2-c1ccc(Cl)cc1 (configuration not stated)	47
CN(C)c1ccc2c(c1)CN(C(=O)c1c[nH]cn1)C2c1cnco1 (configuration not stated)	-0.234
CC(C)Nc1nc2c(c(NC3CC3)n1)CN(C(=O)c1ccsc1)CC2	-27.2
Cn1nc(CN2CCCCC2)c2c1CN(C(=O)Nc1cccc(F)c1)C2	5.68
CCS(=O)(=O)N1CCc2ncnc(OC)c2CC1	6.93
O=C(c1cc[nH]n1)N1CC[C@@H]2CN(Cc3cccnc3)S(=O)(=O)[C@@H]2CC1	12.7
OCCCNc1nc(O)c2c(n1)-c1ccccc1CC21CCCCC1	11.1
Cc1[nH]/c(=N\C(=O)c2csc(NC3CC3)n2)sc1C	37.4
CC(=O)Nc1ncc(S(=O)(=O)Nc2ccc(C)cc2)s1	8.6
CCc1noc(C2CCCCN2C(=O)c2cc(C)oc2C)n1 (configuration not stated)	8.57
Cc1ccnn1CCCNC(=O)C1CCN(S(C)(=O)=O)CC1	3.63
CCN(CC)C(=O)CN1CCC2(C=Cc3cc(Cl)c(C)cc3O2)CC1	-3.02
Cc1cc(C)nc(N2CCC(c3ccnc(N(C)C)n3)CC2)n1	21.1
CN(C)c1nccc(C2CCN(c3ncccn3)CC2)n1	0.59
c1cc(CNc2ncc(-c3cnccn3)c(C3CC3)n2)ccn1	24
CCn1ccc(-c2cc(NCCCOc3cccc(C)c3)nc(C)n2)n1	-5.65
O=C(NC1CC1)C1(Cc2ccccc2-c2ccncc2)CCOCC1	-3.83
CCCN(C(=O)c1cccnc1)c1nc2c(s1)CCc1c-2cnn1C	5.05
CCc1ccc(C(=O)N2CC[C@H](Oc3cccnc3C)[C@@H](O)CC2)cc1	8.24

SMILES	cytotoxicity at 10 µM [%]
Cc1ncsc1-c1nnc(C2CCN(Cc3ccc(Cl)cc3)CC2)o1	-4.41
Cc1ccc(Nc2nccc(C3CCCN(CC(=O)N(C)C)C3)n2)nc1 (configuration not stated)	-2.09
c1nc2c(c(NC3CCc4ncnn4C3)n1)CCC2 (configuration not stated)	-40.7
CC(C)(C)CN(CCC#N)C(=O)c1cccc(CC#N)c1	7.05
CC(c1nc(-c2ccccc2)no1)N1CCc2c(ncn2C2CC2)C1 (configuration not stated)	7.12
CN(CCc1ccncc1)CCc1nccs1	1.8
COCC1CCN(c2ccnc3ccsc23)C1 (configuration not stated)	6.24
CC(C)(C)n1ncc(NCC(O)c2ccccc2)c(Cl)c1=O (configuration not stated)	46.6
N#Cc1cccn(CCOc2ccc(Cl)cc2)c1=O	18.6
CC(C)Cn1ncc(C(=O)NS(=O)(=O)c2ccccc2)c1C1CC1	2.35
CSCc1cc(F)ccc1CNC(=O)N1CCCC(CO)C1 (configuration not stated)	10.3
COc1cc(C)sc1C(=O)NCCC(=O)N(C)c1ccccc1	-1.41
CC(NC(=O)COc1cccc[n+]1[O-])C1CC1 (configuration not stated)	-6.66
CC(C)(C)C(=O)Cn1nc(C2CC2)cc(C(F)(F)F)c1=O	-8.06
CN(c1ccc(CNC(=O)c2c[nH]c(=O)c(Cl)c2)cc1)C1CCCCC1	88.9
CC(C)(C)SCC(=O)NCCc1csc(N2CCCC2)n1	8.74
COCc1noc(C2(c3ccc(F)cc3)CCC2)n1	5.93
Cc1cc(C(=O)NCc2ccccc2CN(C)Cc2ccco2)on1	3.57
Cc1ccc(CC(=O)NC(C)C(=O)N2CCS(=O)(=O)CC2)s1 (configuration not stated)	11.2
Cn1cc(-c2csc(N3CCCCCC3)n2)cn1	4.22
CC(C)(C)c1nc(CNC2CCCN(c3cccnn3)C2)no1 (configuration not stated)	4.93
Cc1nc(C)c(C)c(N2CCC(NCCOc3ccccc3)CC2)n1	-1.45

SMILES	cytotoxicity at 10 µM [%]
O=C(c1[nH]nc(C2CC2)c1Cl)N1CCN(S(=O)(=O)c2ccccc2)CC1	16
Cc1cnn(CC2CCCN2c2ncnc3ccccc23)c1 (configuration not stated)	46.8
NC(=O)CCSc1ccccc1NCc1ccc(Cl)s1	7.74
CC(C)(C)c1nc(CNc2ccccc2SCCC(N)=O)cs1	23.5
CN(Cc1cnccn1)S(=O)(=O)c1ccc(C(F)(F)F)nc1	-9.77
CN(C)S(=O)(=O)c1ccc(CNc2ccc(Cl)cn2)cc1	7.25
CCCN(CCc1ccccn1)C(=O)Cn1cc(C)cn1	-9.22
Cc1cc(C2CCCN(CC(=O)Nc3nc4c(s3)CCC4)C2)n[nH]1 (configuration not stated)	-44.2
O=C(NC1CCN(CC2CC2)C1)c1ccc(N2CCC(O)CC2)cc1 (configuration not stated)	-11.8
Cc1ccc(CN2C[C@H](NC(=O)c3nccn3C)[C@H]3OCCC[C@H]32)o1	-85
O=C(NCC1CC1)c1cc2c(s1)CCN2c1ncccn1	-101
CCOCC1CN(C(=O)c2ccco2)Cc2cnn(CC)c21 (configuration not stated)	-69
CC(C)CC(=O)N1CC(=O)c2sc(Nc3ccc(C#N)cc3)nc2C1	-0.279
CNc1cc(C)nc(NC2CCCN(C3Cc4ccccc4C3)C2)n1 (configuration not stated)	0.403
CSCC[C@@H](CO)Nc1ccc(-c2nc(-c3ccccc3F)no2)cn1	9.74
c1ccc(OCc2noc(CN3CCC(N4CCSCC4)CC3)n2)cc1	-6.95
NC1CCCCN(Cc2cc(-c3ccccc3OC(F)(F)F)no2)C1 (configuration not stated)	-4.52
CC(=O)N1CCc2c(nc(N(C)C)nc2NC(C)Cc2cccs2)C1 (configuration not stated)	-42.9
Fc1cc(Oc2ccc(C(F)(F)F)cn2)cc(F)c1CN1CCCC1	24
O=C1N(CC2CC2)CCCC1(O)CN1CCc2[nH]ncc2C1 (configuration not stated)	-2.2
C[C@H](c1ccc(F)cc1)n1c(C2CCN(C)CC2)n[nH]c1=O	9.93
CCN1CCCC(CN(C)c2nccc(-c3ccc(C)nc3C)n2)C1 (configuration not stated)	-13.5

SMILES	cytotoxicity at 10 µM [%]
CC(C)[C@H]1CN(c2ccncc2)C[C@@H]1NS(=O)(=O)N(C)C	4.56
CC(C)c1cc(NC2CCCN(C(=O)c3cccs3)C2)ncn1 (configuration not stated)	-7.55
COC[C@]1(O)CCN(C(=O)c2ccc(CN(C)C)o2)CC1(C)C	4.35
CN(Cc1cccc(OCCO)c1)Cc1cccc2ncccc12	26
CSc1nccc(N2CCC(NCc3ccc4nsnc4c3)CC2)n1	28.3
Cc1nc(CN(C)C)cc(N2CCCC(COc3ccc(F)cc3)C2)n1 (configuration not stated)	-7.4
Cc1nc(C)c(C(=O)N2C[C@@H](C(=O)O)[C@H](C3CC3)C2)s1	7.53
CCNC(=O)[C@@H]1C[C@@H](N)CN1Cc1ccc(Sc2ccc(C)cc2)o1	-53.4
COc1cc(N(C)Cc2cccc(-n3cccn3)c2)nc(N)n1	49.1
Cc1[nH]c2c(C)ccc(C)c2c1CC(=O)NCC(O)c1cccnc1 (configuration not stated)	-2.11
CCCN(CC)C(=O)c1cc(Cn2c(C)nc3ccccc32)[nH]n1	36.7
CC1(C)CN(C(=O)c2ncc(F)cc2F)CCC1(O)CN1CCOCC1 (configuration not stated)	-8.37
CCNc1ccnc(N2Cc3cnn(Cc4ccc(F)cc4)c3C2)n1	10
O=C(c1cc(-c2cn[nH]c2)nc2cc(F)ccc12)N1CCS(=O)(=O)CC1	0.141
Cc1nc(-c2cn(CCN)nn2)n(-c2ccc(C(F)(F)F)cc2)n1	-1.77
Cc1c[nH]c(CN2CCOC(c3ccc(Cl)cc3)C2)c(C)c1=O (configuration not stated)	13.4
Cc1ccc(Cl)cc1C(=O)N1CCC2(CC1)c1ccccc1[C@@H](N)[C@@H]2O	-13.8
O=C1CC[C@H]2CN(Cc3ccc(Cl)s3)CC[C@H]2N1CCc1c[nH]cn1	38.5
Cc1cc(C)c2nc(CN3CCCC(c4cc[nH]n4)C3)cc(O)c2c1 (configuration not stated)	-3.97
CCn1ccnc1CN1CCCC(CO)(Cc2cccc(Cl)c2)C1 (configuration not stated)	-0.0444
COc1ccccc1N1CCN(C(=O)c2ccnc(N(C)C)c2)CC1	84.2
COc1cc(C(=O)Nc2nc(C)no2)cc(Cl)c1OC	-4.29

SMILES	cytotoxicity at 10 µM [%]
CC(C)c1n[nH]c(C(=O)Nc2ccncc2)c1Br	12.6
Cc1cccc(NC2CCN(C(=O)Nc3cccc4[nH]ccc34)CC2)n1	-6.85
c1cncc(-c2ccc3c(c2)C2(CC3)CCN(c3nncs3)CC2)c1	13.1
Cn1cnc(S(=O)(=O)N2C[C@H]3CN(Cc4ccccn4)C[C@H]3C2)c1	4.26
CN(C)C(=O)[C@@]12CCO[C@@H]1CCN(Cc1ccc3c(c1)OCO3)C2	0.863
CC(C)N1CCOCC2(CCCN(C(=O)c3cncn3C)C2)C1 (configuration not stated)	-1.09
CC(C)NC(=O)N1CCN(CC2CC2)CC2(CC(=O)N(C)C2)C1 (configuration not stated)	-1.34
CCOC(=O)[C@]12CCCN(Cc3nccs3)C[C@H]1CN(C(C)C)C2	-8.81
Cc1cnc(N2CCCC3(CCCN3CC(=O)N(C)C)C2)nc1 (configuration not stated)	-0.634
COCCN1CC2(CCOCC2)c2cc(NC(=O)C3CC=CC3)ccc21	-109
O=C1CC2(CCCCN2C(=O)c2ccco2)CN1c1cccnc1 (configuration not stated)	-1.69
COCCN1CCO[C@H]2CN(C(=O)c3cccs3)C[C@H]21	2.1
O=C1CC2(CCN(Cc3ccco3)C2)CN1c1ccc2c(c1)OCO2 (configuration not stated)	-75.9
Cc1ccc(CN2Cc3nnn(C)c3C(COCc3ccccc3)C2)s1 (configuration not stated)	1.58
Cc1cccc(CN2C[C@@H]3OCCN(c4ccnc(N(C)C)n4)[C@@H]3C2)c1	-94.9
COc1cccc(-c2ncc(CN3C[C@H]4CC[C@@H](C3)N(C)C4=O)s2)c1	6.74
CCOCCN1CCN(C=C2NN=C(c3occc3C)O2)CC1CC (configuration not stated)	-50.3
Cc1[nH]n(C)c2nc(=O)cc(C(F)(F)C(F)(F)F)c1-2	-2.22
NC1CCC(Nc2nccc(CCC(F)(F)F)n2)CC1 (configuration not stated)	-15
